Assay results from ChEMBL document CHEMBL5058577, “EUbOPEN Chemogenomics Library 2 (Multiplex)” (2022).

Test system: HEK-293T
Assay: Multiplex assay against HEK293T
Format: toxicity, cell-based
Conditions: human
Method in brief: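 With compound added, live cells were imaged on a CQ1 microscope at 37°C and 5% CO2; staining with Hoechst33342, BioTracker Green Microtubule Cytoskeleton Dye, MitoTracker Red and Annexin V Alexa Fluor 680 had been done at seeding. The CellPathfinder machine-learning gating scheme split cells into Hoechst high-intensity objects or normal cells, normal cells into healthy, pyknosed or fragmented nuclei, and pyknosed cells into mitotic or apoptotic. The tubulin, mitochondrial-mass and membrane-permeability phenotypes are per cents of healthy-nucleus cells.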

[1] = 12 h, 1 µM, compound concentration 1 uM, replicate 1
[2] = 12 h, 1 µM, compound concentration 1 uM, replicate 2
[3] = 12 h, 10 µM, compound concentration 10 uM, replicate 1
[4] = 12 h, 10 µM, compound concentration 10 uM, replicate 2
[5] = 24 h, 1 µM, compound concentration 1 uM, replicate 1
[6] = 24 h, 1 µM, compound concentration 1 uM, replicate 2
[7] = 24 h, 10 µM, compound concentration 10 uM, replicate 1
[8] = 24 h, 10 µM, compound concentration 10 uM, replicate 2
[9] = 48 h, 1 µM, compound concentration 1 uM, replicate 1
[10] = 48 h, 1 µM, compound concentration 1 uM, replicate 2
[11] = 48 h, 10 µM, compound concentration 10 uM, replicate 1
[12] = 48 h, 10 µM, compound concentration 10 uM, replicate 2

SMILES: COc1cccc2c1c(NS(=O)(=O)c1ccc(Cl)s1)nn2Cc1cccc(CNC(=O)C(C)(C)O)c1
- Population Apoptotic (%) [1]: 31%
- Population Fragmented Nuclei (%) [1]: 6%
- Population Healthy Nuclei (%) [1]: 82%
- Population Hoechst High Intensity Objects (%) [1]: 6%
- Population Membrane Permeable-Phenotype (%) [1]: 0%
- Population Mitochondria Different-Phenotype (%) [1]: 39%
- Population Mitotic Cells (%) [1]: 68%
- Population Normal (%) [1]: 93%
- Population Pyknosed Nuclei (%) [1]: 10%
- Population Tubulin-Different-Phenotype (%) [1]: 26%
- Total Cell Count [1]: 469
- Population Apoptotic (%) [2]: 34%
- Population Fragmented Nuclei (%) [2]: 7%
- Population Healthy Nuclei (%) [2]: 77%
- Population Hoechst High Intensity Objects (%) [2]: 10%
- Population Mitochondria Different-Phenotype (%) [2]: 52%
- Population Mitotic Cells (%) [2]: 65%
- Population Normal (%) [2]: 89%
- Population Pyknosed Nuclei (%) [2]: 15%
- Population Tubulin-Different-Phenotype (%) [2]: 23%
- Total Cell Count [2]: 315
- Population Apoptotic (%) [3]: 42%
- Population Fragmented Nuclei (%) [3]: 6%
- Population Healthy Nuclei (%) [3]: 80%
- Population Hoechst High Intensity Objects (%) [3]: 7%
- Population Membrane Permeable-Phenotype (%) [3]: 0%
- Population Mitochondria Different-Phenotype (%) [3]: 51%
- Population Mitotic Cells (%) [3]: 57%
- Population Normal (%) [3]: 92%
- Population Pyknosed Nuclei (%) [3]: 12%
- Population Tubulin-Different-Phenotype (%) [3]: 38%
- Total Cell Count [3]: 356
- Population Apoptotic (%) [4]: 35%
- Population Fragmented Nuclei (%) [4]: 5%
- Population Healthy Nuclei (%) [4]: 78%
- Population Hoechst High Intensity Objects (%) [4]: 11%
- Population Mitochondria Different-Phenotype (%) [4]: 69%
- Population Mitotic Cells (%) [4]: 65%
- Population Normal (%) [4]: 88%
- Population Pyknosed Nuclei (%) [4]: 16%
- Population Tubulin-Different-Phenotype (%) [4]: 33%
- Total Cell Count [4]: 280
- Population Apoptotic (%) [5]: 26%
- Population Fragmented Nuclei (%) [5]: 7%
- Population Healthy Nuclei (%) [5]: 81%
- Population Hoechst High Intensity Objects (%) [5]: 2%
- Population Membrane Permeable-Phenotype (%) [5]: 0%
- Population Mitochondria Different-Phenotype (%) [5]: 22%
- Population Mitotic Cells (%) [5]: 73%
- Population Normal (%) [5]: 97%
- Population Pyknosed Nuclei (%) [5]: 11%
- Population Tubulin-Different-Phenotype (%) [5]: 17%
- Total Cell Count [5]: 617
- Population Apoptotic (%) [6]: 44%
- Population Fragmented Nuclei (%) [6]: 6%
- Population Healthy Nuclei (%) [6]: 84%
- Population Hoechst High Intensity Objects (%) [6]: 7%
- Population Mitochondria Different-Phenotype (%) [6]: 37%
- Population Mitotic Cells (%) [6]: 55%
- Population Normal (%) [6]: 92%
- Population Pyknosed Nuclei (%) [6]: 8%
- Population Tubulin-Different-Phenotype (%) [6]: 15%
- Total Cell Count [6]: 357
- Population Apoptotic (%) [7]: 40%
- Population Fragmented Nuclei (%) [7]: 10%
- Population Healthy Nuclei (%) [7]: 73%
- Population Hoechst High Intensity Objects (%) [7]: 5%
- Population Membrane Permeable-Phenotype (%) [7]: 0%
- Population Mitochondria Different-Phenotype (%) [7]: 34%
- Population Mitotic Cells (%) [7]: 60%
- Population Normal (%) [7]: 94%
- Population Pyknosed Nuclei (%) [7]: 16%
- Population Tubulin-Different-Phenotype (%) [7]: 23%
- Total Cell Count [7]: 462
- Population Fragmented Nuclei (%) [8]: 9%
- Population Healthy Nuclei (%) [8]: 77%
- Population Mitochondria Different-Phenotype (%) [8]: 46%
- Population Pyknosed Nuclei (%) [8]: 12%
- Population Tubulin-Different-Phenotype (%) [8]: 22%
- Total Cell Count [8]: 384
- Population Apoptotic (%) [9]: 16%
- Population Fragmented Nuclei (%) [9]: 10%
- Population Healthy Nuclei (%) [9]: 83%
- Population Hoechst High Intensity Objects (%) [9]: 2%
- Population Membrane Permeable-Phenotype (%) [9]: 0%
- Population Mitochondria Different-Phenotype (%) [9]: 18%
- Population Mitotic Cells (%) [9]: 83%
- Population Normal (%) [9]: 97%
- Population Pyknosed Nuclei (%) [9]: 6%
- Population Tubulin-Different-Phenotype (%) [9]: 11%
- Total Cell Count [9]: 1062
- Population Apoptotic (%) [10]: 28%
- Population Fragmented Nuclei (%) [10]: 11%
- Population Membrane Permeable-Phenotype (%) [10]: 2%
- Population Mitochondria Different-Phenotype (%) [10]: 21%
- Population Mitotic Cells (%) [10]: 71%
- Population Pyknosed Nuclei (%) [10]: 4%
- Population Tubulin-Different-Phenotype (%) [10]: 10%
- Total Cell Count [10]: 591
- Population Apoptotic (%) [11]: 26%
- Population Fragmented Nuclei (%) [11]: 16%
- Population Healthy Nuclei (%) [11]: 72%
- Population Hoechst High Intensity Objects (%) [11]: 4%
- Population Membrane Permeable-Phenotype (%) [11]: 0%
- Population Mitochondria Different-Phenotype (%) [11]: 25%
- Population Mitotic Cells (%) [11]: 73%
- Population Normal (%) [11]: 95%
- Population Pyknosed Nuclei (%) [11]: 10%
- Population Tubulin-Different-Phenotype (%) [11]: 16%
- Total Cell Count [11]: 646
- Population Apoptotic (%) [12]: 35%
- Population Fragmented Nuclei (%) [12]: 8%
- Population Healthy Nuclei (%) [12]: 83%
- Population Mitochondria Different-Phenotype (%) [12]: 27%
- Population Mitotic Cells (%) [12]: 65%
- Population Pyknosed Nuclei (%) [12]: 7%
- Population Tubulin-Different-Phenotype (%) [12]: 12%
- Total Cell Count [12]: 550
